Reference: publication PMC13201524 (Journal of structural biology, 2025)
Entries after “also recorded” stand apart in the source; their conditions may differ. Read-outs that look alike come from different tables or passages of the source.

Key:
mScn = molecular target: T1, mScn (Mus musculus, UniProt P11672); assay: 1H-15N Trosy HSQC NMR screening and titration on mScn; type: binding; conditions: FDA-approved drugs library and Vanderbilt discovery library; peak shifts of mScn
T1 sequence (P11672 with tags, fused parts or gaps): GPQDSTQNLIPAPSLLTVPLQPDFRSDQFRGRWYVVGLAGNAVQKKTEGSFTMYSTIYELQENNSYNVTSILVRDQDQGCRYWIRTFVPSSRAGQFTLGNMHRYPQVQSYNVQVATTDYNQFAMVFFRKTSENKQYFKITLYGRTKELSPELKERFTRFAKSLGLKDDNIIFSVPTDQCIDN
In short: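 15N-labelled mScn was expressed in E. coli BL21(DE3) as a 6His-GB1 fusion, and the GB1 tag was cleaved with HRV3C. Screening used pools of 12 compounds (1 μl each of 10 mM DMSO stock) with 20 μM mScn in 100 mM sodium phosphate pH 6.0, 5 vol% D2O and 2 vol% DMSO. Hits were re-tested singly, then titrated with 50 μM mScn (5 vol% DMSO) at protein:ligand ratios from 1:0 to 1:10.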

[1] = ref Gleiter and Mörike, 2002; Buter et al., 1999; cited from earlier work
[2] = ref Gleiter and Mörike, 2002; Buter et al., 1999; cited from earlier work; remark: listed apart in the source
hScn = conditions: read-out: binding affinity; ref Goetz et al., 2002; Hohlbaum et al., 2018; cited from earlier work
[3] = Isothermal titration calorimetry; type: binding
In short: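 Monomeric hScn C87S (and mutants) was expressed in E. coli on M9 medium and purified by Ni-NTA and size exclusion. The protein sat in the cell and the test compound in the syringe, both in matched 100 mM sodium phosphate pH 6.0 with 2% DMSO. Runs were at 25°C and 750 rpm: a 0.4 μL first injection, then at least 19 injections of 2 μL spaced 150 s. A ligand-into-buffer reference titration was run.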

CCOc1nc2cccc(C(=O)O)c2n1Cc1ccc(-c2ccccc2-c2nc(=O)o[nH]2)cc1 [azilsartan]
NMR screening / titration result in words (mScn): identified hits

CCOc1nc2cccc(C(=O)O)c2n1Cc1ccc(-c2ccccc2-c2nnn[nH]2)cc1 [candesartan]
NMR screening / titration result in words (mScn): tightest binding; also recorded: medium to low affinity
maximal plasma concentration [1]: around 0.227 μM
plasma protein binding [2]: exceeding 99%

O=C(N[C@H]1COC(=O)[C@@H](NC(=O)c2cccc(O)c2O)COC(=O)[C@@H](NC(=O)c2cccc(O)c2O)COC1=O)c1cccc(O)c1O [enterobactin]
Kd (hScn): 0.41 ± 0.11 nM

CCCCC(=O)N(Cc1ccc(-c2ccccc2-c2nnn[nH]2)cc1)[C@H](C(=O)O)C(C)C [valsartan]
NMR screening / titration result in words (mScn): identified hits

B1: Y138A: hScn_C87S point mutant, best performing loss of binding mutant (protein, UniProt P80188 21-198, looked up, variant C87S Y138A)
Neutrophil …: QDSTSDLIPAPPLSKVPLQQNFQDNQFQGKWYVVGLAGNAILREDKDPQKMYATIYELKEDKSYNVTSVLFRKKKCDYWIRTFVPGSQPGEFTLGNIKSYPGLTSYLVRVVSTNYNQHAMVFFKKVSQNREYFKITLAGRTKELTSELKENFIRFSKSLGLPENHIVFPVPIDQCIDG
increase of KD (decrease in binding affinity) compared to wild type ([3]; ITC, candesartan): fivefold

B2: T54R: hScn_C87S point mutant, best performing gain of binding mutant (protein, UniProt P80188 21-198, looked up, variant C87S T54R)
Neutrophil …: QDSTSDLIPAPPLSKVPLQQNFQDNQFQGKWYVVGLAGNAILREDKDPQKMYARIYELKEDKSYNVTSVLFRKKKCDYWIRTFVPGSQPGEFTLGNIKSYPGLTSYLVRVVSTNYNQHAMVFFKKVSQNREYFKITLYGRTKELTSELKENFIRFSKSLGLPENHIVFPVPIDQCIDG
Kd ([3]; read-out: ITC KD1, first binding event, value in nM): 115 nM
Kd ([3]; read-out: ITC- KD2, second binding event): 3500 nM
